We go through 1 compound from ChEMBL document CHEMBL4138318, “Discovery of 5-Cyano-6-phenylpyrimidin Derivatives Containing an Acylurea Moiety as Orally Bioavailable Reversal Agents against P-Glycoprotein-Mediated Mutidrug Resistance” (J Med Chem, 2018).

Data set [1] deals with T1, ATP-dependent translocase ABCB1 (Homo sapiens, UniProt P08183). Nature of the data set: Inhibition of ABCB1 in human SW620/AD300 cells assessed as reduction in [3H]-paclitaxel efflux preincubated for 4 hrs followed by [3H]-paclitaxel addition for 2 hrs measured after 120 mins by liquid scintillation counting method. In kind it is cell-based. The gist of the method:
(§1)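 After 2 h loading with 0.1 µM [3H]-paclitaxel (following 4 h compound pre-exposure), SW620 or SW620/AD300 cells moved to label-free medium for a 2 h efflux phase; samples taken at 0, 30, 60 and 120 min and radioactivity counted by liquid scintillation. Three independent assays, mean ± SD.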

The target in data set [2] is T1, ATP-dependent translocase ABCB1. The experiment in a line: Inhibition of ABCB1 in human SW620/AD300 cells assessed as accumulation of rhodamine 123 preincubated for 4 hrs followed by rhodamine 123 addition measured after 30 mins by flow cytometry. Particulars: 0.5 h. It counts as cell-based. (Flow cytometry measures light scatter and fluorescence of single cells or particles in a stream.)

Data set [3] has as its system SW620/AD300. Nature of the data set: Effect on subcellular localization of ABCB1 in human SW620/AD300 cells at 2 uM after 48 hrs by Hoechst 33258 staining-based immunofluorescence assay. It counts as functional, cell-based. The gist of the method: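 About 1×10^4 cells on coverslips incubated with compound 48 h, fixed in 4% paraformaldehyde ≥20 min, blocked 2 h in PBS with 5% BSA, anti-ABCB1 primary overnight at 4℃, Alexa Fluor 488 anti-goat secondary 2 h, nuclei stained with Hoechst 33258 20 min; imaged by laser scanning confocal microscopy.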

In data set [4] the test system is SW620/AD300. The experiment in a line: Antitumor activity against ABCB1 overexpressing human SW620/AD300 cells xenografted in BALB/c nude mouse assessed as reduction in tumor volume at 20 mg/kg/day, po cotreated with 5 mg/kg, ip paclitaxel measured after 21 days. It counts as functional, organism-based. In outline:
(§2)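 Female BALB/c nude mice (18-20 g, 5-6 weeks) bearing SW620/AD300 xenografts; grouping once tumours reached 100 mm3: saline vehicle […] ip, paclitaxel 5 mg/kg every 3 days ip, test agent 20 mg/kg/day orally, or the combination. Body weight and tumour volume recorded every 2 days over 21 days; tumours excised and weighed at end.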

The nature of data set [5]: Cytotoxicity against human SW620 cells assessed as survival at 2 uM after 72 hrs by MTT assay relative to control. In kind it is cell-based, SW-620. Particulars: read-out: Survival. (Tetrazolium assays rely on reduction of a dye to a coloured formazan, in cell work by metabolically active cells.)
Data set [6] can be described thus: Cytotoxicity against human SW620/AD300 cells assessed as survival at 2 uM after 72 hrs by MTT assay relative to control. It counts as cell-based. Particulars: read-out: Survival.
For data set [7], the target named is Cytochrome P450 3A4 (Homo sapiens, UniProt P08684). Nature of the data set: Inhibition of recombinant human CYP3A4 in presence of NADPH generating system by fluorescence assay. It counts as ADME.
For data set [8], the target named is T1, ATP-dependent translocase ABCB1. Nature of the data set: Inhibition of ABCB1 in human SW620/AD300 cells assessed as intracellular accumulation of [3H]-paclitaxel up to 4 uM preincubated for 4 hrs followed by [3H]-paclitaxel addition measured after 2 hrs by liquid scintillation counting method. It counts as cell-based. The gist of the method: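 Cells pre-exposed with or without compound at various concentrations 4 h at 37°C, then 0.1 µM [3H]-paclitaxel added for 2 h in continued presence of treatment; washed three times in cold PBS, lysed, radioactivity counted by liquid scintillation. Mean ± SD of three independent assays.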

The target is the same in data set [9]. The experiment in a line: Inhibition of ABCB1 in human SW620/AD300 cells assessed as decrease in rhodamine 123 efflux preincubated for 4 hrs followed by 30 mins incubation in Rho-123 containing medium and subsequent incubation in Rho-123 free medium up to 120 mins by flow cytometry. In kind it is cell-based. The gist of the method: (§3)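 Cells loaded with rhodamine 123 as in the accumulation assay (4 h compound pre-exposure, 1 µg/mL dye 30 min, 37℃), then kept in dye-free medium with or without reversal agent for 30, 60, 90 or 120 min at 37℃; intracellular fluorescence read by flow cytometry at 488/530 nm. Three independent experiments.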

Data set [10] shares this target. The experiment in a line: Inhibition of ABCB1 in human SW620/AD300 cells assessed as potentiation of paclitaxel-induced cytotoxicity after 72 hrs by MTT assay. It counts as cell-based. The gist of the method: (§4)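 SW620/AD300 cells (~5×10^3/well) treated with graded paclitaxel with or without modulator (2 µM, or 0.5-2 µM in dose series; 0.1% DMSO solvent control) for 72 h; MTT (5 mg/mL stock) added 4 h, absorbance 490 nm. IC50 as mean ± SD of three independent runs; reversal fold = paclitaxel IC50 without/with modulator.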

The target is the same in data set [11]. Nature of the data set: Inhibition of ABCB1 in human KB-C2 cells assessed as potentiation of vincristine-induced cytotoxicity by measuring fold reduction in vincristine IC50 at 1 uM preincubated for 4 hrs followed by vincristine addition measured after 72 hrs by MTT assay. It counts as cell-based.
Data set [12] shares this target. The experiment in a line: Stimulation of human ABCB1 ATPase activity expressed in high-five insect cell membrane vesicles by colorimetric analysis. In outline:
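Vanadate-sensitive ABCB1 ATPase activity in High Five insect cell membrane vesicles, measured with a commercial ATPase kit under a modified protocol; compound tested across 0-40 µM; maximal fold stimulation and concentration giving 50% stimulation derived.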

Data set [13] shares this target. Nature of the data set: Binding affinity to ABCB1 in human SW620/AD300 cells assessed as thermal stabilization preincubated for 30 mins followed by incubation at 40 to 61 degC for 3 mins by CETSA. It counts as cell-based. As to conditions: 0.05 h. The gist of the method: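 SW620/AD300 cells lysed by three liquid-nitrogen freeze-thaw cycles; ultracentrifuged supernatant split into compound-treated and solvent-control portions, incubated 30 min at 37℃, aliquoted and heated 3 min at 40, 43, 46, 49, 52, 55, 58 or 61℃; remaining ABCB1 or ABCC1 detected by western blotting.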

For data set [14], the system named is SW-620. The experiment in a line: Inhibition of rhodamine 123 efflux in human SW620 cells up to 4 uM preincubated for 4 hrs followed by 30 mins incubation in Rho-123 containing medium and subsequent incubation in Rho-123 free medium up to 120 mins by flow cytometry. In kind it is functional, cell-based. In outline:
as §3

Data set [15] addresses T1, ATP-dependent translocase ABCB1. Nature of the data set: Inhibition of ABCB1 in human SW620/AD300 cells assessed as potentiation of paclitaxel-induced cytotoxicity by measuring fold reduction in paclitaxel IC50 at 1 uM after 72 hrs by MTT assay. In kind it is cell-based. In outline: as §4
Data set [16] deals with SW620/AD300. Nature of the data set: Antitumor activity against ABCB1 overexpressing human SW620/AD300 cells xenografted in BALB/c nude mouse assessed as reduction in tumor volume at 20 mg/kg/day, po measured after 21 days. In kind it is functional, organism-based. In outline: as §2
For orientation: In xenograft studies the graft and the host belong to different species.

Data set [17] deals with SW-620. The experiment in a line: Inhibition of [3H]-paclitaxel efflux in human SW620 cells up to 4 uM preincubated for 4 hrs followed by [3H]-paclitaxel addition for 2 hrs measured after 120 mins by liquid scintillation counting method. It counts as functional, cell-based. In outline:
as §1

The target of data set [18] is T1, ATP-dependent translocase ABCB1. Nature of the data set: Inhibition of ABCB1 (unknown origin) expressed in HEK293 cells assessed as potentiation of vincristine-induced cytotoxicity by measuring fold reduction in vincristine IC50 at 1 uM preincubated for 4 hrs followed by vincristine addition measured after 72 hrs by MTT assay. In kind it is cell-based.
The target is the same in data set [19]. Nature of the data set: Inhibition of ABCB1 in human SW620/AD300 cells assessed as potentiation of paclitaxel-induced cytotoxicity by measuring fold reduction in paclitaxel IC50 at 0.5 uM after 72 hrs by MTT assay. In kind it is cell-based. The gist of the method: as §4
The target is the same in data set [20]. Nature of the data set: Inhibition of ABCB1 in human SW620/AD300 cells assessed as potentiation of paclitaxel-induced cytotoxicity by measuring fold reduction in paclitaxel IC50 at 2 uM after 72 hrs by MTT assay relative to paclitaxel alone. It counts as cell-based. In outline: as §4
Data set [21] deals with SW-620. The experiment in a line: Increase in rhodamine 123 accumulation in human SW620 cells up to 4 uM preincubated for 4 hrs followed by rhodamine 123 addition measured after 30 mins by flow cytometry. In kind it is functional, cell-based.

Activity calls are given as the source filed them. The rule behind the calls is not given here.

T1 sequence (P08183 whole entry): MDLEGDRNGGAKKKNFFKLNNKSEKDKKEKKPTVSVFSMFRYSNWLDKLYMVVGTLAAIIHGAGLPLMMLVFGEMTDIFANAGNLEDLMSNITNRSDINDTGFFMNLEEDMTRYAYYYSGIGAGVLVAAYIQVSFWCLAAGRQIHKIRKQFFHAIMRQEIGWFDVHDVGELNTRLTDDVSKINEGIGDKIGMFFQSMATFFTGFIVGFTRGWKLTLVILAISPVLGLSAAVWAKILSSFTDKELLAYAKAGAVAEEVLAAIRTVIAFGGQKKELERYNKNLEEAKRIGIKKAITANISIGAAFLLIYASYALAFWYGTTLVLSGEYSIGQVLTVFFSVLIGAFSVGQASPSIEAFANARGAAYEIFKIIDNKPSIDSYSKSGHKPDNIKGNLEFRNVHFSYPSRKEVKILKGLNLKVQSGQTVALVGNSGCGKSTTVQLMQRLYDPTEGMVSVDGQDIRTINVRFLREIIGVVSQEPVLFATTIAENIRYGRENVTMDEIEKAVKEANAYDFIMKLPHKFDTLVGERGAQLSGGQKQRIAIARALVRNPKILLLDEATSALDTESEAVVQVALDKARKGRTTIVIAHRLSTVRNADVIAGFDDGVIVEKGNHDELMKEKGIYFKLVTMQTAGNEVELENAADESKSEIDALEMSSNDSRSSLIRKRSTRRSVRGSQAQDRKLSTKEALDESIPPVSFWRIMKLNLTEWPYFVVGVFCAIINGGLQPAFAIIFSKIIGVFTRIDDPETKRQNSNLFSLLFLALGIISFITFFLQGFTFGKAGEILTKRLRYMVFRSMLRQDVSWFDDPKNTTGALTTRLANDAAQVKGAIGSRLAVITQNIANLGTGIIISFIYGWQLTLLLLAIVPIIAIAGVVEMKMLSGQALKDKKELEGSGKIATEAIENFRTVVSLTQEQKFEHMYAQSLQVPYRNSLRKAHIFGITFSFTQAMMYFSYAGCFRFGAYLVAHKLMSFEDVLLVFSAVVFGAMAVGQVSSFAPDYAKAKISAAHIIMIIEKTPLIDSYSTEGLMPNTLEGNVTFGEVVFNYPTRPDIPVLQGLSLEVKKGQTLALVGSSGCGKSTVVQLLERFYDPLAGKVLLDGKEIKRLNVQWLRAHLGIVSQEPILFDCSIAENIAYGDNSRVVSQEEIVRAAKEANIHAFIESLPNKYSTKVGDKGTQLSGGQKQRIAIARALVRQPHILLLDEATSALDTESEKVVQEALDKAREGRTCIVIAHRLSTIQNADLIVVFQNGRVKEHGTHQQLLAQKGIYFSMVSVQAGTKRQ
Sequence of Cytochrome P450 3A4 (P08684 whole entry): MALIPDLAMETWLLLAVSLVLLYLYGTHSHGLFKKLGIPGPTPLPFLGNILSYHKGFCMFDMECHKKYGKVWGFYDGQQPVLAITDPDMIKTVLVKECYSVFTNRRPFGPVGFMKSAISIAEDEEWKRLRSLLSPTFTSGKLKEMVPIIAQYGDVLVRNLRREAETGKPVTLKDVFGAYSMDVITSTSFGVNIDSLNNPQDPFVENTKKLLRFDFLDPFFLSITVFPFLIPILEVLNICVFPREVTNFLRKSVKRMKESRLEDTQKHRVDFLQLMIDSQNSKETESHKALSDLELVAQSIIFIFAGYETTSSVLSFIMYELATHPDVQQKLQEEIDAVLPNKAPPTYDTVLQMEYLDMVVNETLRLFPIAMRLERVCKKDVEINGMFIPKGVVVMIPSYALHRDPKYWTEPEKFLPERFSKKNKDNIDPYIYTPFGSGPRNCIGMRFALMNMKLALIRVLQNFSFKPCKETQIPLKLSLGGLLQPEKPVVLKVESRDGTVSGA

With `COc1cc(-c2nc(SCC(=O)NC(=O)Nc3ccccn3)nc(Nc3cccc(Cl)c3)c2C#N)cc(OC)c1OC`, the “inhibition (INH)” value in [1] is given as “Dose-dependent effect”; in [2], “Dose-dependent effect”; in data set [8], “Active”; in data set [9], “Dose-dependent effect”; in [10], “Dose-dependent effect”. Besides, the outcome in data set [3], in data set [16] and in [21] was inactive. Also, the outcome in data set [4] was Active. For the same compound, the viability at 72 h, 2 µM in [5] and in data set [6] was more than 90% in each case. Further, the IC50 in [7] stood at 17.2 µM. Also, the “fold change (FC)” value in data set [11] is 3.85; in [12] it was 4.56; in [15], 135.03; in data set [18], 9.75; in [19], 72.17; in data set [20] it was 837.2. Further, the result in data set [13] was Active. Moreover, the inhibition result in data set [14] and in data set [17] was “inactive” each time.

As a reminder, the IC50 is the concentration at which inhibition is half-maximal.
